From PubChem BioAssay
Records with an inconclusive call do not appear.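 Rule for the calls, unless noted: active = inhibition over a set limit, the all-compound mean plus 3 SD, in both replicate runs; inconclusive = over that limit in just one replicate run; inactive = at or under that limit in both runs.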

Assays:
[1] = S. cerevisiae growth inhibition in permissive medium (OD615), pilot counter-assay for S. cerevisiae lifespan shortening project, permissive growth control (AID 705;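 active = growth inhibition above 25% in both replicates, a cutoff set 3 SD above the mean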); settings: OD615, 24 h, at 10 µM, hits give high values
Outline: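 System: Engineered DeaD yeast | Buffer or medium: SC raffinose/galactose permissive medium | Doses: 10 µM single dose, 0.25% DMSO | Times: 24 h exposure, 30 °C | Measured by: OD615 turbidity read | Read-out: Yeast growth inhibition indicated by reduced 24 h OD615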

[2] = S. cerevisiae growth inhibition in restrictive medium, OD615, pilot screen, restrictive growth control, yeast lifespan reduction project (AID 706;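 active = growth inhibition above a set limit, 3 SD over mean compound inhibition, in both replicates, cut at about 43% in these data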;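 note: modified DeaD lifespan yeast strain shifted to restrictive glucose medium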); settings: OD615, 48 h, at 10 µM, hits give high values
Outline: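 Assay system: engineered S. cerevisiae DeaD strain; Buffer or medium: CSMM-D glucose medium; Dosing: 10 µM compound, 0.25% DMSO; Times: cell pre-growth 4 h, compound exposure 48 h, 30 °C; Detection: absorbance (optical density) measured at 615 nm.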

[3] = doxorubicin toxicity protection in MRP-1 cells – H69AR cells, CellTiter-Glo, duplicate, MRP-1 activator project, pilot screen (AID 807;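 active = viability increase at or above a cutoff of the median across tested compounds plus 3 SD, cut at about 8.5% in these data, passing the limit was not always enough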;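 note: compound pretreatment 18-22 h then 72 h combined with doxorubicin; 0% = doxorubicin alone and 100% = vehicle without doxorubicin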); settings: H69AR viability with doxorubicin, CellTiter-Glo luminescence; at 10 µM; hits give high values
[4] = viability of HCT116 without oncogenic beta-catenin – human colon tumor cells, pilot screen (AID 823;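 active = cell viability at or below a set limit in both duplicate runs, the limit being the all-compound median minus 4 SD, cut at about 23% in these data, passing the limit was not always enough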;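 note: 0% = wells killed by 20 µM Hyamine and 100% = untreated DMSO cell wells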); settings: HCT116 beta-catenin knockout viability, CellTiter-Glo, 60 h; at 10 µM; hits give low values
[5] = viability of PTEN-null HCT116 cells – cell-based, HCT116 clonal line, CellTiter-Glo, pilot screen (AID 824;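 active = viability at or below 27.92% in each of two runs, the all-compound median minus 4 SD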;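 note: 0% = 20 µM Hyamine control and 100% = vehicle cell control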); settings: HCT116 PTEN-deleted viability, 60 h, at 10 µM, hits give low values
[6] = RAM pathway blockade in budding yeast – dse1pr::URA3 reporter, 5-FOA selection, pilot screen (AID 869);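 note: 0% = DMSO wells with no growth and 100% = 10 µM 1-NA-PP1 with full growth; RAM network block rescues cells from 5-FOA so hits raise OD615 growth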; settings: S. cerevisiae dse1pr::URA3 5-FOA growth, OD615, 2 d; at 10 µM; hits give high values; strain carries analog-sensitive mutant Cbk1 kinase
[7] = RAM signaling pathway blockade in yeast – S. cerevisiae, Pdr1DBD-CYC8 efflux-inhibited sensitized strain, primary screen (AID 1298;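 active = RAM network inhibition above 8.4% in each of two replicates, 3 SD over the compound average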;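 note: 0% = DMSO untreated cells without growth and 100% = 10 µM 1-NA-PP1 full growth; higher means more yeast growth rescued from 5-FOA killing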); settings: S. cerevisiae cbk1-as DSE1-URA3 strain, 5-FOA growth OD615, 2 d; at 50 µM; hits give high values

OCCCc1nc2ccccc2n1CCOc1ccccc1
inactive: growth inhibition [1] -10.4% | growth inhibition [2] 12.7% | viability increase [3] -0.86% | viability [4] 88.5% | viability [5] 94.6% | inhibition [6] 0.595% | RAM network inhibition [7] 2.86%

CN1CCN(S(=O)(=O)c2ccc3ccccc3c2)CC1
inactive: growth inhibition [1] -0.14% | growth inhibition [2] -1.93% | viability increase [3] -2.23% | viability [4] 103% | viability [5] 105% | inhibition [6] 2.92% | RAM network inhibition [7] 0.63%

O=C(O)CCC(=O)NCc1ccc2[nH]c3c(c2c1)CCCC3
inactive: growth inhibition [1] -13.2% | growth inhibition [2] 3.53% | viability increase [3] 0.95% | viability [4] 101% | viability [5] 96.5% | inhibition [6] 1.51% | RAM network inhibition [7] 4.69%

Cc1nn(-c2ccc(Cl)cc2)c2sc(C(=O)N3CCN(C(=O)c4ccco4)CC3)cc12
inactive: growth inhibition [1] -4.13% | growth inhibition [2] -10.7% | viability increase [3] -5.55% | viability [4] 89.3% | viability [5] 82.5% | inhibition [6] 2% | RAM network inhibition [7] 2.13%

Cc1cc(NC(=O)COn2nnc3ccc(Cl)cc32)no1
inactive: growth inhibition [1] -6.7% | growth inhibition [2] 1.51% | viability increase [3] 1.22% | viability [4] 94.3% | viability [5] 91.2% | inhibition [6] 0.535% | RAM network inhibition [7] 2.19%

CCn1c(CNC(=O)COC)nc2ccccc21
inactive: growth inhibition [1] -5.41% | growth inhibition [2] 0.165% | viability increase [3] 0.97% | viability [4] 105% | viability [5] 97.2% | inhibition [6] 0.7% | RAM network inhibition [7] 5.67%

CCOC(=O)CSC1=C(C#N)C(c2ccc(Cl)cc2)CC(=O)N1 (configuration not stated)
inactive: growth inhibition [1] -15.6% | growth inhibition [2] -15.6% | viability increase [3] 0.52% | viability [4] 87.8% | viability [5] 82.5% | inhibition [6] 0.69% | RAM network inhibition [7] 0.53%

CCOC(=O)CSc1nnc(CSc2nc3sc4c(c3c(=O)[nH]2)CCC4)n1C
inactive: growth inhibition [1] -5.48% | growth inhibition [2] 4.33% | viability increase [3] -2% | viability [4] 98.4% | viability [5] 107% | inhibition [6] 0.35% | RAM network inhibition [7] 6.56%

CC(C)(Oc1ccc(Cl)cc1)C(=O)N1CCN(c2ccccn2)CC1
inactive: growth inhibition [1] -7.41% | growth inhibition [2] 3.08% | viability increase [3] -2.47% | viability [4] 70.7% | viability [5] 76.1% | inhibition [6] 0.32% | RAM network inhibition [7] -1.34%

CCC(C)NS(=O)(=O)c1ccc(NC(=O)c2c(-c3ccccc3)noc2C)cc1 (configuration not stated)
inactive: growth inhibition [1] -6.46% | growth inhibition [2] -11% | viability increase [3] -0.12% | viability [4] 86.3% | viability [5] 71.1% | inhibition [6] 0.48% | RAM network inhibition [7] 5.94%

COc1ccc(S(=O)(=O)N2CCN(CCO)CC2)cc1-c1nnc2c3ccccc3c(C)nn12
inactive: growth inhibition [1] -4.39% | growth inhibition [2] -6.93% | viability increase [3] -0.85% | viability [4] 101% | viability [5] 101% | inhibition [6] 1.31% | RAM network inhibition [7] 0.95%

Cc1ccc2oc(=O)c3cnn(CC(=O)NC4CCC(C)CC4)c3c2c1 (configuration not stated)
inactive: growth inhibition [1] -14.1% | growth inhibition [2] -15.1% | viability increase [3] 0.16% | viability [4] 94.4% | viability [5] 86% | inhibition [6] 1.02% | RAM network inhibition [7] 2.93%

COc1ccc(Cl)cc1N(CC(=O)Nc1ccc2c(c1)OCO2)S(C)(=O)=O
inactive: growth inhibition [1] -15.1% | growth inhibition [2] -11.7% | viability increase [3] -3.17% | viability [4] 92.6% | viability [5] 89.4% | inhibition [6] 0.79% | RAM network inhibition [7] 2.18%

Cc1cc(NC(=O)COC(=O)c2ccc(F)c(S(=O)(=O)N3CCOCC3)c2)no1
inactive: growth inhibition [1] -13.5% | growth inhibition [2] -21.9% | viability increase [3] -1.16% | viability [4] 103% | viability [5] 96.8% | inhibition [6] 1.03% | RAM network inhibition [7] 3.16%

O=C(C1CCCN(c2nnc(-n3cccc3)s2)C1)N1CCN(c2ccccc2)CC1 (configuration not stated)
inactive: growth inhibition [1] -4% | growth inhibition [2] -4.55% | viability increase [3] -1.11% | viability [4] 88.9% | viability [5] 86.5% | inhibition [6] 0.485% | RAM network inhibition [7] 1.12%

O=C1CSC(c2nn(-c3ccccc3)cc2-c2cc3ccccc3oc2=O)N1Cc1ccco1 (configuration not stated)
inactive: growth inhibition [1] -1.13% | growth inhibition [2] 1.33% | viability increase [3] -4.75% | viability [4] 77.4% | viability [5] 76.9% | inhibition [6] 2.16% | RAM network inhibition [7] 2.95%

COc1ccc(OC)c(C2CC(=O)c3c([nH]c(C(=O)OCC4CCCO4)c3C)C2)c1 (configuration not stated)
inactive: growth inhibition [1] -8.91% | growth inhibition [2] -10.4% | viability increase [3] -4.85% | viability [4] 43.8% | viability [5] 39% | inhibition [6] 1.52% | RAM network inhibition [7] 0.79%

CCS(=O)(=O)NCc1csc(-c2ccccc2)n1
inactive: growth inhibition [1] -0.375% | growth inhibition [2] -0.625% | viability increase [3] -2% | viability [4] 89.9% | viability [5] 87.5% | inhibition [6] 0.635% | RAM network inhibition [7] 5.48%

Cc1onc(-c2ccccc2)c1C(=O)Nc1ccccc1C#N
inactive: growth inhibition [1] -5.39% | growth inhibition [2] -4.02% | viability increase [3] -2.87% | viability [4] 97.3% | viability [5] 91.8% | inhibition [6] 1.89% | RAM network inhibition [7] 2.87%

COc1ccc(C(C)(C)C)cc1NC(=O)COC(=O)c1cnc(C)cn1
inactive: growth inhibition [1] -4.5% | growth inhibition [2] -5.05% | viability increase [3] -2.09% | viability [4] 97.3% | viability [5] 94.3% | inhibition [6] 0.395% | RAM network inhibition [7] 4.9%

COc1ccc(OC)c(NC(=O)CNC(=O)Cn2ccc3ccccc3c2=O)c1
inactive: growth inhibition [1] -9.38% | growth inhibition [2] 10.5% | viability increase [3] -1.6% | viability [4] 104% | viability [5] 90.5% | inhibition [6] 3.29% | RAM network inhibition [7] -0.05%

CCOC(=O)C1=C(C)NC(=O)NC1c1ccco1 (configuration not stated)
inactive: growth inhibition [1] 1.02% | growth inhibition [2] -9.79% | viability increase [3] -3.38% | viability [4] 103% | viability [5] 105% | inhibition [6] -0.995% | RAM network inhibition [7] -0.57%

COc1ccc(N2CCN(C(=O)c3ccc(CS(=O)(=O)c4ccc(OC)cc4)o3)CC2)cc1
inactive: growth inhibition [1] -9.34% | growth inhibition [2] -3.61% | viability increase [3] -1.85% | viability [4] 92.1% | viability [5] 79.2% | inhibition [6] 1.83% | RAM network inhibition [7] 4.78%

COc1cc(OC)c(Nc2cc(C)nc3nc(C)nn23)cc1Cl
inactive: growth inhibition [1] 4.72% | growth inhibition [2] -1.03% | viability increase [3] -1.47% | viability [4] 106% | viability [5] 104% | inhibition [6] 3.52% | RAM network inhibition [7] -0.72%

COc1ccccc1N1CCN(C(=O)CCc2ccc(S(=O)(=O)NC(C)C)cc2)CC1
inactive: growth inhibition [1] -12.7% | growth inhibition [2] -19.8% | viability increase [3] -2.97% | viability [4] 97.6% | viability [5] 102% | inhibition [6] 0.85% | RAM network inhibition [7] 4.61%

COc1ccc(-c2c(C)oc3cc(O)cc(O)c3c2=O)cc1OC
inactive: growth inhibition [1] -12.4% | growth inhibition [2] -5.23% | viability increase [3] -1.14% | viability [4] 109% | viability [5] 93.8% | inhibition [6] 1.01% | RAM network inhibition [7] 4.79%

O=C1c2ccccc2C(O)N1Cc1ccccc1Cl (configuration not stated)
inactive: growth inhibition [1] -1.72% | growth inhibition [2] -0.325% | viability increase [3] -1.74% | viability [4] 93.7% | viability [5] 81.2% | inhibition [6] 2.76% | RAM network inhibition [7] 1.48%

CCn1cc(Br)c(C(=O)Nc2ccc(F)c(Cl)c2)n1
inactive: growth inhibition [1] 0.5% | growth inhibition [2] -5.7% | viability increase [3] -3.96% | viability [4] 84.1% | viability [5] 80.6% | inhibition [6] -0.565% | RAM network inhibition [7] -0.16%

Cc1ccc2[nH]c(=O)c(-c3noc(C(C)C)n3)cc2c1
inactive: growth inhibition [1] -11.9% | growth inhibition [2] -1.75% | viability increase [3] -2.88% | viability [4] 114% | viability [5] 96.5% | inhibition [6] 0.48% | RAM network inhibition [7] 5.62%

O=C(Nc1ccc2c(c1)OCO2)C1CCCN1C(=O)OCc1ccccc1 (configuration not stated)
inactive: growth inhibition [1] -17.8% | growth inhibition [2] -4.2% | viability increase [3] -1.45% | viability [4] 94.4% | viability [5] 93.6% | inhibition [6] 1.32% | RAM network inhibition [7] 4.12%

CC(=O)N=C1SC2CS(=O)(=O)CC2N1c1c(Cl)cccc1Cl (configuration not stated)
inactive: growth inhibition [1] 5.46% | growth inhibition [2] 3.7% | viability increase [3] -1.41% | viability [4] 99.4% | viability [5] 94.2% | inhibition [6] 0.405% | RAM network inhibition [7] -0.17%

Cc1oc(-c2cccs2)nc1CS(=O)CC(=O)NCCc1ccccc1 (configuration not stated)
inactive: growth inhibition [1] 0.14% | growth inhibition [2] 34.7% | viability increase [3] -0.31% | viability [4] 86.1% | viability [5] 97.5% | inhibition [6] 2.6% | RAM network inhibition [7] 7.8%

O=S(=O)(NCCSc1nc2ccccc2o1)c1ccccc1
inactive: growth inhibition [1] -8% | growth inhibition [2] -2.81% | viability increase [3] -1.25% | viability [4] 94.4% | viability [5] 89% | inhibition [6] -0.55% | RAM network inhibition [7] 6.51%

COc1ccccc1CNC(=O)c1ccc(CNc2c(N3CCCC3)c(=O)c2=O)cc1
inactive: growth inhibition [1] 3.65% | growth inhibition [2] -2.78% | viability increase [3] -2.46% | viability [4] 98.8% | viability [5] 94.8% | inhibition [6] 0.46% | RAM network inhibition [7] 2.8%

CC(C)N(Cc1nc(-c2ccccc2)no1)C(=O)Cc1ccccc1
inactive: growth inhibition [1] -14.4% | growth inhibition [2] -16.3% | viability increase [3] -2.2% | viability [4] 87.1% | viability [5] 79.3% | inhibition [6] -0.4% | RAM network inhibition [7] 2.86%

CCN(c1ccccc1)c1cc(C)nc2ncnn12
inactive: growth inhibition [1] -18% | growth inhibition [2] -1.56% | viability increase [3] -3.24% | viability [4] 96.7% | viability [5] 94.9% | inhibition [6] 1.6% | RAM network inhibition [7] 4.57%
